Test [1] concerns the target T1, Adrenergic receptor alpha-2 (Rattus norvegicus, UniProt P22086+P19328+P22909).
T1 sequence (P22086 whole entry): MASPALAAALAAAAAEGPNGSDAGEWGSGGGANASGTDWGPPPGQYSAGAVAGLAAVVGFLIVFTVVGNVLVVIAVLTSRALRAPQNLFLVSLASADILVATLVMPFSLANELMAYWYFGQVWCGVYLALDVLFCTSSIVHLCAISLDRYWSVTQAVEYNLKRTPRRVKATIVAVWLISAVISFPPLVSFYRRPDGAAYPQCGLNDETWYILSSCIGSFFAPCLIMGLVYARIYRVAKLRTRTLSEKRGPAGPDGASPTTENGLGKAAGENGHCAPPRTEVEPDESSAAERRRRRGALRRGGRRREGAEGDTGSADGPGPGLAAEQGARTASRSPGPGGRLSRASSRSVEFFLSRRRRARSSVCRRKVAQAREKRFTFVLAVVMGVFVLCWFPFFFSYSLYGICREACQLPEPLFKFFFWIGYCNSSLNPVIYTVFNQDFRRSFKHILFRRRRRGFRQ
T1 sequence (P19328 whole entry): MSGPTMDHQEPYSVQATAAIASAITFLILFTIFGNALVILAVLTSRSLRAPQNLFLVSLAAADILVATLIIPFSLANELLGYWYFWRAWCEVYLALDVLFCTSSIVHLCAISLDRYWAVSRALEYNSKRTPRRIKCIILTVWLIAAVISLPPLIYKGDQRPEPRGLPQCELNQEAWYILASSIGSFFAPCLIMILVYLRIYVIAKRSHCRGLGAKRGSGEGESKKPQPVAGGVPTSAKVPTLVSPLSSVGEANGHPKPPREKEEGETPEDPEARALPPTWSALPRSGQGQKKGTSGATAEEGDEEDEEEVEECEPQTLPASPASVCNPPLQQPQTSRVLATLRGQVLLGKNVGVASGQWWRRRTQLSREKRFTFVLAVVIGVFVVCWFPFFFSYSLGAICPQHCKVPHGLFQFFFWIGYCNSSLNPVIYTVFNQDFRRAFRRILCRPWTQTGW
T1 sequence (P22909 whole entry): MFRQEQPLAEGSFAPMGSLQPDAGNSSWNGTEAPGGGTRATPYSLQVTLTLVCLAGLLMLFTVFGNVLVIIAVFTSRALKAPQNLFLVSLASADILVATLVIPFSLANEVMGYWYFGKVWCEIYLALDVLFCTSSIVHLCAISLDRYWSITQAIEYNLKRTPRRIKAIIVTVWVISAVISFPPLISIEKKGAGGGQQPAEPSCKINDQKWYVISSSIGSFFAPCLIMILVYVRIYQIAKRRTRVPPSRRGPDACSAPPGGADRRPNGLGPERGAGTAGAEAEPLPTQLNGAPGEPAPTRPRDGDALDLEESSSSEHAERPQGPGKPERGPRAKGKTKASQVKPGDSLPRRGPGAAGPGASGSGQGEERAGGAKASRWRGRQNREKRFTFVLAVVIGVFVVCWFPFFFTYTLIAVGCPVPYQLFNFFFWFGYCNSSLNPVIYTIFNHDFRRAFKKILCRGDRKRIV
Put plainly: Displacement of [3H]clonidine from alpha2-adrenergic receptor in rat cerebral cortex by liquid scintillation counting. In kind it is tissue-based. The gist of the method:
(§1)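 Rat cerebral cortex was homogenised in ice-cold 50 mM Tris-HCl pH 7.6 and spun at 20,000 g for 20 min at 0–4 °C, then washed once. Radioligands: [3H]prazosin 0.2 nM for α1, [3H]clonidine 2 nM for α2, [3H]CGP-12177 0.2 nM for β1. Test compounds were run at 7–8 concentrations from 10^-11 to 10^-4 M. Nonspecific binding was defined with phentolamine (α1), clonidine (α2) or propranolol (β1). Counting was by liquid scintillation, in duplicate. Ki was derived by Cheng–Prusoff from 2–3 experiments.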
In general terms: In a radioligand displacement assay an active substance lowers the binding of a labelled ligand.

In test [2] the target is T2, Adrenergic receptor alpha-1 (Rattus norvegicus, UniProt P15823+P23944+P43140).
T2 sequence (P15823 whole entry): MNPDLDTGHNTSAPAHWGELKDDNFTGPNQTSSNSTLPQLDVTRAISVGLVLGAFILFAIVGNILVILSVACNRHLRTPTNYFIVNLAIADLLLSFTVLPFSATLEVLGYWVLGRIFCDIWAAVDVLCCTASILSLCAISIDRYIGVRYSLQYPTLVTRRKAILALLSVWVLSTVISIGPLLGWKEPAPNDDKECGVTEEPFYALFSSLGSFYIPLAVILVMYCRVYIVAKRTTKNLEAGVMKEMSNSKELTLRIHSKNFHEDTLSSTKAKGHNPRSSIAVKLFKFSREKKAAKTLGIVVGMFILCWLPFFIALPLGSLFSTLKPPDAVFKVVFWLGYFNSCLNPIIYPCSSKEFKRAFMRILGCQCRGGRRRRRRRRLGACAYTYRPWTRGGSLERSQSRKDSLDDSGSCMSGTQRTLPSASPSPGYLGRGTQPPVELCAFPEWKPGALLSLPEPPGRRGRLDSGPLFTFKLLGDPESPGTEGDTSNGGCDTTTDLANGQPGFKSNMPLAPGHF
T2 sequence (P23944 whole entry): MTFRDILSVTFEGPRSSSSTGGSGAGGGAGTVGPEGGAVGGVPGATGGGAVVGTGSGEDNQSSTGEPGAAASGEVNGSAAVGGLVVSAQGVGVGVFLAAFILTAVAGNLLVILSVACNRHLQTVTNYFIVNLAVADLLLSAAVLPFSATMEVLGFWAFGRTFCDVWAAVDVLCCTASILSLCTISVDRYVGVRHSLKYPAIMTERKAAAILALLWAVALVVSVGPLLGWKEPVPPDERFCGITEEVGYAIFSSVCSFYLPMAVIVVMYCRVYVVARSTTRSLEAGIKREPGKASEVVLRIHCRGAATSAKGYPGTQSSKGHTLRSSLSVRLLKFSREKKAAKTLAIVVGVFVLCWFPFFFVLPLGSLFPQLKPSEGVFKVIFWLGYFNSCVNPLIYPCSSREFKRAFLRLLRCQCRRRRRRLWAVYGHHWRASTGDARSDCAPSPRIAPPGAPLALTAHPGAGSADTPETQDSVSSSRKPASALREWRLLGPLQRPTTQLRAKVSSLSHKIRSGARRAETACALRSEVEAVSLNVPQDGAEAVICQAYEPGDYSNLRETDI
T2 sequence (P43140 whole entry): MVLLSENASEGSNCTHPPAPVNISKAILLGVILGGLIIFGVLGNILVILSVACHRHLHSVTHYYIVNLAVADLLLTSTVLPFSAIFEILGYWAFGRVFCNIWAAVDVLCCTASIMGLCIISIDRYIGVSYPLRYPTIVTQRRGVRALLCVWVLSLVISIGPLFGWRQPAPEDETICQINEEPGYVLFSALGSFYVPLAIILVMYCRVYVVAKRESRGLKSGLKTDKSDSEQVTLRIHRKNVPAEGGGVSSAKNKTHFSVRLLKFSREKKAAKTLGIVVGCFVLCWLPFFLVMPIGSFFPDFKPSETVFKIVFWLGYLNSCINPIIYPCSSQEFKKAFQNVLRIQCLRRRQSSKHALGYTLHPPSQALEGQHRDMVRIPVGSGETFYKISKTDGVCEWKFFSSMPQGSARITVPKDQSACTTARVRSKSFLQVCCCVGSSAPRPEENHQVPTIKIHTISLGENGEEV
Put plainly: Displacement of [3H]-prazosin from alpha1-adrenergic receptor in rat cerebral cortex by liquid scintillation counting. In kind it is tissue-based. In a few lines:
as §1

As a reminder, the Ki is the dissociation constant of the complex between target and ligand, obtained from inhibition or displacement. The low end stands for tighter binding, the high end for weaker binding. Consider `COc1ccccc1N1CCN(CCCOc2cccc3c(=O)c4ccccc4oc23)CC1.Cl`, for which the inhibitory constant (Ki) is 695 nM in test [1] and 4 nM in test [2].
Consider `COc1ccccc1N1CCN(CC(COc2cccc3c(=O)c4ccccc4oc23)OC(C)=O)CC1.Cl` (racemic), for which the values for the inhibition constant Ki in test [1] and in test [2] were 2100 nM and 50 nM, respectively.
On the same counts, the results for `COc1ccccc1N1CCN(CC(O)COc2cccc3c(=O)c4ccccc4oc23)CC1.Cl` (racemic) are 4260 nM and 18 nM.
As to `Cl.Cl.Cl.O=c1c2ccc(Cl)cc2oc2c(OCC(O)CN3CCN(CCOc4ccccc4)CC3)cccc12` (racemic), the inhibition constant (Ki) worked out at 450 nM in test [1] and 506 nM in test [2].
Turning to `Cl.Cl.Cl.O=c1c2ccc(Cl)cc2oc2c(OCC(O)CN3CCN(C/C=C/c4ccccc4)CC3)cccc12` (racemic), the Ki in test [1] is 3400 nM; in test [2], 1100 nM.
`Cl.Cl.Cl.O=c1c2ccc(Cl)cc2oc2c(OCC(O)CN3CCN(Cc4ccccc4)CC3)cccc12` (racemic): the Ki in test [1] amounted to 7700 nM; in test [2], 614 nM.
For `Cl.Cl.O=c1c2ccccc2oc2c(OCC(O)CN3CCN(C/C=C/c4ccccc4)CC3)cccc12` (racemic), the Ki in test [1] amounted to 634 nM; in test [2], 677 nM.

The record behind these values is ChEMBL document CHEMBL2311390, “Synthesis and preliminary evaluation of pharmacological properties of some piperazine derivatives of xanthone” (Bioorg Med Chem, 2013).
